Reference: ChEMBL document CHEMBL3739281, “Identification, synthesis and pharmacological evaluation of novel anti-EV71 agents via cyclophilin A inhibition” (Bioorg Med Chem Lett, 2015)
pEC50, pIC50: −log10 of the molar value. Active and inactive are the calls of the source. The calls are words filed in the database; no cut-off is given here.

Tests used:
Enterovirus A71 [1] = test: Antiviral activity against EV71 infected in RD cells after 24 hrs by luciferase assay; assay type: functional, organism-based; settings: Enterovirus A
[2] = Retention time of the compound by HPLC analysis; assay type: physicochemical
[3] = target: T1, Peptidyl-prolyl cis-trans isomerase A (Homo sapiens, UniProt P62937); test: Inhibition of CypA (unknown origin) assessed as peptidyl-prolyl cis-trans isomerase activity using N-succinyl-Ala-Ala-Pro-Phe-p-nitroanilide as substrate by spectrophotometry; settings: for pIC50: read-out: IC50
Target sequence in this assay (P62937 whole entry): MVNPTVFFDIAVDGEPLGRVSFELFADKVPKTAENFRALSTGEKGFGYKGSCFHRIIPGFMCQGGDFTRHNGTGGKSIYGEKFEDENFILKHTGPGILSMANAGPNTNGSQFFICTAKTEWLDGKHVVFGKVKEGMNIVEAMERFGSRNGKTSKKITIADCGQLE

[4] = Cytotoxicity against human RD cells after 24 hrs by WST-1 assay; assay type: cell-based
[5] = target: T1, Peptidyl-prolyl cis-trans isomerase A; test: Inhibition of CypA (unknown origin) assessed as peptidyl-prolyl cis-trans isomerase activity at 10 uM using N-succinyl-Ala-Ala-Pro-Phe-p-nitroanilide as substrate by spectrophotometry
Target sequence in this assay (P62937 whole entry, looked up): as the sequence (P62937 whole entry) above

[6] = Cytotoxicity against ICR mouse B spleen cells assessed as inhibition of cell proliferation after 72 hrs by MTT assay; assay type: cell-based
[7] = Cytotoxicity against ICR mouse T spleen cells assessed as inhibition of cell proliferation after 72 hrs by MTT assay; assay type: cell-based
Summary of the method: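 Proliferation of T and B spleen cells, each from one mouse, run as triplicate sets per assay. IC50 is the mean ± SD of three experiments.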

Enterovirus A71 [8] = test: Antiviral activity against EV71; assay type: functional, organism-based; settings: Enterovirus A
Enterovirus A71 [9] = test: Potency index, Ratio of EC50 for cyclosporin A to EC50 for compound for antiviral activity against EV71; assay type: functional
Enterovirus A71 [10] = test: Antiviral activity against EV71 infected in RD cells assessed as decrease in viral protein1 level by western blot analysis; assay type: functional, organism-based
Summary of the method: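 EV71 VP1 protein detected by western blot in a dose series of 5, 1, 0.2 and 0.04 μM. NITD008 at 5 μM serves as positive control.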

Enterovirus A71 [11] = test: Antiviral activity against EV71 infected in RD cells at 0.08 uM after 24 hrs by luciferase assay in presence of NITD008; assay type: functional, organism-based
Enterovirus A71 [12] = test: Antiviral activity against EV71 infected in RD cells at 0.31 to 5 uM after 24 hrs by luciferase assay in presence of NK-1.8K; assay type: functional
Enterovirus A71 [13] = test: Antiviral activity against EV71 infected in RD cells assessed as decrease in viral RNA level at 5 uM after qRT-PCR analysis; assay type: functional; settings: Enterovirus A, read-out: INH
Summary of the method: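 Cells are infected with wild-type or S243P mutant EV71 and treated at 5 μM. Viral RNA is reported as a percentage of untreated control cells, with GAPDH mRNA as internal control. Each point is the average of three replicates.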

Enterovirus A71 [14] = test: Antiviral activity against EV71 infected in RD cells at 0.08 uM after 24 hrs by luciferase assay in presence of NK-1.8K; assay type: functional, organism-based
Enterovirus A71 [15] = test: Antiviral activity against EV71 infected in RD cells at 0.31 to 5 uM after 24 hrs by luciferase assay in presence of NITD008; assay type: functional

SMILES	pEC50 (Enterovirus A71 [1])	Retention_time [2]	pIC50 [3]	CC50 at 24 h [4]	inhibition [5]	other results
O=C(NC(=O)c1c(O)cccc1O)NC1c2ccccc2-c2cc(Cl)ccc21 (centres undefined)	6.34	4.19 min	5.91	> 25 µM		
O=C(NC(=O)c1ccccc1F)NC1c2ccccc2-c2cc(F)ccc21 (centres undefined)	5.68	6.15 min	4.99	> 10 µM		
O=C(NC(=O)c1c(O)cccc1O)NC1c2ccccc2C2CCCCC21 (racemic)	5.37	5.41 min	5.00	> 25 µM	27.6%	
O=C(NC(=O)c1c(O)cccc1O)NC1c2ccccc2-c2cccc(F)c21 (centres undefined)	5.95	4.7 min	6.03	> 25 µM		
O=C(NC(=O)c1c(O)cccc1O)NC1c2ccccc2-c2ccccc21	5.47			> 20 µM		pIC50 [6]: 4.28; pIC50 [7]: 4.48
O=C(NC(=O)c1cc(F)ccc1O)NC1c2ccccc2-c2ccccc21	5.42	8.91 min	5.00	> 25 µM	27.7%	
O=C(NC(=O)c1ccccc1F)NC1c2ccccc2-c2cccc(F)c21 (centres undefined)	6.18	6.02 min	4.98	> 25 µM		
CCOC(=O)/C=C/[C@H](C[C@@H]1CCNC1=O)NC(=O)[C@@H](CC(=O)[C@@H](NC(=O)c1cc(C)on1)C(C)C)Cc1ccc(F)cc1						pEC50 (Enterovirus A71 [8]): 7.85
O=C(NC(=O)c1cc(O)cc(O)c1)NC1c2ccccc2-c2ccccc21	< 4.60	7.88 min		> 25 µM		IC50 [3]: Not Active
O=C(NCc1ccccc1F)NC1c2ccccc2-c2ccccc21	< 4.60	5.57 min	5.00	> 25 µM	17.8%	
Cc1ccc2c(c1)-c1ccccc1C2NC(=O)NC(=O)c1c(O)cccc1O (centres undefined)	5.57	4.42 min	4.93	> 25 µM		
O=C(NC(=O)c1c(O)cccc1O)NC1c2ccccc2-c2cc(C(F)(F)F)ccc21 (centres undefined)	< 5.00	5.68 min		> 25 µM	20.3%	
O=C(NC(=O)c1c(F)cccc1F)NC1c2ccccc2-c2ccccc21	5.23			> 20 µM		
O=C(NC(=O)c1c(O)cccc1O)NC1c2ccccc2-c2cc3ccccc3cc21 (centres undefined)	5.72	5.07 min	5.00	> 25 µM	39.1%	
O=C(Cc1ccccc1F)NC(=O)NC1c2ccccc2-c2ccccc21	< 5.00	6.05 min	5.00	> 50 µM	16.9%	
O=C(NC(=O)c1ccccc1F)NC1c2ccccc2C2CCCCC21 (racemic)	5.28	9.04 min	5.00	> 25 µM	33.5%	
Cc1ccc2c(c1)-c1ccccc1C2NC(=O)NC(=O)c1ccccc1F (centres undefined)	6.04	8.84 min	5.00	> 10 µM	28.7%	
O=C(NCc1c(O)cccc1O)NC1c2ccccc2-c2ccccc21	< 5.00	5.37 min	5.00	> 25 µM	9.25%	
O=C(NC(=O)c1ccc(O)cc1O)NC1c2ccccc2-c2ccccc21	< 4.60	5.44 min	5.00	> 25 µM	21.4%	
C/C=C/C[C@@H](C)[C@@H](O)[C@H]1C(=O)N[C@@H](CC)C(=O)N(C)CC(=O)N(C)[C@@H](CC(C)C)C(=O)N[C@@H](C(C)C)C(=O)N(C)[C@@H](CC(C)C)C(=O)N[C@@H](C)C(=O)N[C@H](C)C(=O)N(C)[C@@H](CC(C)C)C(=O)N(C)[C@@H](CC(C)C)C(=O)N(C)[C@@H](C(C)C)C(=O)N1C [CYCLOSPORINE]	5.44					
O=C(NC(=O)c1ccccc1F)NC1c2ccccc2-c2cc(Cl)ccc21 (centres undefined)	5.48	6.6 min	4.97	> 25 µM		
O=C(NC(=O)c1c(O)cccc1O)NC1c2ccc(F)cc2-c2ccc(F)cc21 (centres undefined)	5.97	4.94 min	4.99	> 25 µM		
O=C(NC(=O)c1ccccc1F)NC1c2ccccc2-c2ccccc21	5.97			> 20 µM		pIC50 [6]: < 4.00; pIC50 [7]: < 4.00
O=C(NC(=O)c1c(O)cccc1O)NC1c2ccccc2-c2cc(F)ccc21 (centres undefined)	6.43	8.07 min	5.56	> 25 µM		Ratio EC50 (Enterovirus A71 [9]): 9.9; inhibition (Enterovirus A71 [10]): Dose-dependent effect; Activity (Enterovirus A71 [11]): inactive; %max (Enterovirus A71 [12]): 20%; inhibition at 5 µM (Enterovirus A71 [13]): 3%; Activity (Enterovirus A71 [14]): inactive; %max (Enterovirus A71 [15]): 20%
